Screening data from PubChem BioAssay.
BB579 growth dn = chemicals that inhibit yeast BB579 growth in restrictive medium (lifespan-shortening candidates). S. cerevisiae BB579 growth, OD615, 48 h. inhibition, % at 10 µM. actives 0.51% (n = 140,000). AID 804;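 active = inhibition above a set limit, 3 SD over the mean compound inhibition, cut at about 44% in these data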
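Test system: S. cerevisiae DeaD strain BB579 yeast; Medium: restrictive CSMM-D medium; Compound: one dose, 10 µM compound with 0.25% DMSO; Incubation: 4 h cell preincubation, 48 h compound exposure, 30 °C humidified; Signal: OD at 615 nm; Benchmarks: amphotericin B at 10 µg/mL as positive control.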
Insulin prom inh = TRM-6 insulin promoter activity inhibition; inhibition, % at 2 µM; TRM-6 cells, insulin promoter-eGFP reporter, imaging; reporter expression induced with tamoxifen; actives 0.9% (n = 130,000);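 active = inhibition above the mean plus 3 SD, with well images judged a real hit on visual review, cut at about 60% in these data, passing the limit was not always enough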
RAM inhibit = inhibitors of the yeast RAM network; S. cerevisiae dse1pr::URA3 reporter, 5-FOA growth OD615, 2 d; analog-sensitive cbk1-as2 kinase mutant strain; inhibition, % at 50 µM; actives 1.8% (n = 190,000);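 active = inhibition above a set limit, 3 SD over mean compound inhibition, cut at about 8.4% in these data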;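 note: 0% = DMSO-only wells with no growth and 100% = 10 µM 1-NA-PP1 full growth; inhibition rescues growth on 5-FOA so higher OD means more RAM inhibition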
Yeast lifespan up = extends the lifespan of yeast; inhibition of the nicotinamide effect, % at 10 µM; actives 0.68% (n = 130,000); S. cerevisiae growth with nicotinamide, OD615; deaD strain in restrictive glucose medium;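 active = inhibition above a set limit, placed 3 SD over the median of all compounds, cut at about 26% in these data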;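 note: 0% = nicotinamide-treated wells and 100% = cells grown without nicotinamide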
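Measured by: optical density (absorbance) at 615 nm; System: modified budding yeast, DeaD strain; Medium: restrictive CSMM-D dextrose medium; Timing: 4 h preincubation then 48 h treatment at 30 °C.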
Efa HMGR inh = inhibitors of class II HMG-CoA reductase from Enterococcus faecalis; purified E. faecalis HMGR, NADPH absorbance 340 nm kinetic; inhibition, % at 10 µM; actives 0.41% (n = 190,000);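 active = inhibition above a set limit, the median over all tested compounds plus 3 SD, cut at about 9.5% in these data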;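 note: enzyme runs in reverse so mevalonate oxidation gives rising NADPH absorbance; 0% = complete reaction with DMSO and 100% = background rate lacking mevalonate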
* marks the source's active call; other numbers are inactive results; / = no result given. Most compounds without a hit are left out; they make up all but 3.7% or so of the library.

SMILES	BB579 growth dn	Insulin prom inh	RAM inhibit	Yeast lifespan up	Efa HMGR inh
O=C(/C=C(\O)c1ccc(Cl)cc1)C(=O)NNC(=O)C(O)(c1ccccc1)c1ccccc1	-31.6	18.4	-0.5	62.5*	-2.4
COC(=O)c1ccc(-c2ncc[nH]2)cc1	/	/	1.1	/	0.0
NC(=O)COC(=O)CN1C(=O)C2CCCCC2C1=O (stereo not given)	-19.2	/	-0.1	-8.5	0.2
CC(=O)N1N=C(N)SC12CCCC2	/	/	-0.3	/	10.6*
Cc1cnc([N+](=O)[O-])n1CCOC(=O)NC(=O)c1ccccc1Cl	/	/	2.1	/	-1.8
Cc1cccc(C)c1N1CCN(C(=O)N2CCCCC2)CC1	/	/	-0.9	/	14.4*
COc1ccc(C(=O)/C=C/c2ccc(OC3CSC3)cc2)cc1OC	-19.4	-18.5	8.6*	-6.7	1.7
CCCNC(=O)OC[C@H]1O[C@H](CCO/N=C/C[C@@H]2C=C[C@H](OC(C)=O)[C@@H](COC(C)=O)O2)C=C[C@@H]1Oc1ccc(OC)cc1	-21.9	-5.0	1.2	-3.1	-7.0
N#CCC(=O)Nc1ccc(C(=O)NCC(c2ccco2)N2CCCCC2)cc1 (stereo not given)	/	/	1.3	/	-3.3
CCOc1ccc2nc(SCc3ccc(OC)cc3)sc2c1	-47.5	6.2	0.9	-5.5	2.4
C=CCOC(=O)/C(=C\c1ccc(OC)cc1)NC(=O)c1ccco1	-41.2	/	3.8	-0.4	-1.0
Cc1ccc(/C=C/C(=O)c2cc(Br)ccc2OC(=O)c2ccco2)cc1	-41.4	-30.4	11.0*	-7.4	-4.7
O=C1c2cccc3cccc(c23)C(=O)N1c1cccnc1	48.8*	/	-0.8	-31.1	0.8
C=CCn1c(SCC(=O)N2CCc3ccccc3C2)nc2ccccc2c1=O	-57.7	10.0	2.1	-7.4	-8.4
CCn1cc(C(=O)O)c(=O)c2ccc(C)nc21	-17.7	-9.1	-0.8	64.1*	-4.2
Cc1ccc(S(=O)(=O)c2ccc(C)cc2)cc1	-17.1	19.4	2.2	57.8*	2.1
O=C(O)c1cc2c(s1)-c1ccccc1OC2	42.8	/	0.4	-24.5	3.5
Cc1ccc(S(=O)(=O)Oc2ccc(C3C4=C(CCCC4=O)N(CCC(=O)O)C4=C3C(=O)CCC4)cc2Cl)cc1	-34.7	-46.7	8.9*	0.0	3.7
CC(=O)Nc1ccc(OS(=O)(=O)c2cc(Cl)ccc2C)cc1	/	-38.9	1.8	/	-1.1
COc1ccc(N=c2ssnc2Cl)cc1	7.2	34.2	-1.7	/	16.2*
COc1cccc(NC(=O)c2cc(C(=O)Nc3cccc(OC)c3)n(C)n2)c1	-60.1	28.6	10.9*	5.6	1.3
CCN1CCN(CC(=O)N/N=C/c2ccc(F)cc2F)CC1	-15.6	26.1	1.1	4.7	-0.3
CSc1ccc(CN(C)CC(=O)Nc2cccc(Br)c2)cc1	-57.2	/	1.0	-7.1	3.1
N/C(=N\OC(=O)c1ccc(Cl)cc1Cl)c1ccccc1	95.6*	-6.7	3.5	-13.2	-2.7
CCCCn1c(/N=C/c2ccccc2NS(=O)(=O)c2ccc(C)cc2)nc2ccccc21	-37.6	/	0.2	68.2*	0.2
SMILES	BB579 growth dn	Insulin prom inh	RAM inhibit	Yeast lifespan up	Efa HMGR inh
O=C1c2cccc3cccc(c23)C(=O)N1c1ccncc1	26.1	58.1	1.2	/	-1.4
COC(=O)C1=C(C)N(Cc2ccco2)C(=O)/C1=C\c1ccc(N(C)C)cc1	-24.6	5.3	5.5	7.2	-6.7
CCN(CC(=O)Nc1ccc(N2CCOCC2)cc1)C(=O)c1ccc(C(F)(F)F)cc1	/	-35.3	4.0	/	7.8
O=C(CSc1nc(-c2ccc(F)cc2)cc(C(F)(F)F)n1)Nc1ccc2c(c1)OCO2	-15.9	13.3	2.6	0.0	0.4
Cc1nn(-c2ccccc2)c(C)c1N	/	75.0*	0.7	/	-3.7
CCCCN(C)C1=Nc2cccc3cccc1c23	-40.2	75.3*	0.5	-1.3	0.7
Nc1cc(=O)[nH]c(=S)n1-c1cccc(C(F)(F)F)c1	18.1	60.0*	2.4	-8.5	-4.2
O=c1[nH]ncc2c3ccccc3n(Cc3cccc(Cl)c3)c12	/	0.0	5.1	/	15.6*
CCOC(=O)c1c(N)sc(C(=O)OCCOC)c1C	/	/	1.6	/	12.7*
